The text below walks through data of ChEMBL document CHEMBL1152520.

Test [1] has as its system RAW264.7. Briefly: Inhibition of LPS-induced NF-kappaB transcriptional activation expressed in mouse RAW264.7 cells assessed as NF-kappaB activity at 10 uM treated after LPS challenge measured after 24 hrs by luciferase reporter gene assay relative to control. In kind it is cell-based. In short, it runs like this:
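RAW 264.7 cells, about 1 10^5 per well, were seeded 24 h before co-transfection (lipofectamine plus) with pAP-1-Luc or pNF-κB-Luc plus the pGL-hRluc internal control. At 48 h post-transfection, E. coli 0111:B4 LPS (100 ng/mL final) was added for 6 h. Compound in DMSO (10 µM final) was then added and cells were harvested 24 h later. Dual-luciferase readout: firefly/Renilla ratio expressed as multiples of the untreated control, mean SEM, n = 3. Paired Student's t-test.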

Test [2] in a line: Inhibition of LPS-induced AP1 transcriptional activation expressed in mouse RAW264.7 cells assessed as AP1 activity at 10 uM treated after LPS challenge measured after 24 hrs by luciferase reporter gene assay relative to control. In general terms: A reporter such as luciferase makes a cellular process visible.

In the case of `CC1=C[C@@]2(CC#N)CC[C@H]3[C@@](C)(CCC[C@@]3(C)C(=O)O)[C@@H]2CC1`, the luciferase ratio in test [1] amounted to 0.22. Besides, the Activity in test [2] turned out to be 2.85.

Regarding `C[C@@]12CC[C@@H]3[C@@](CC[C@H]4[C@@]3(C)[C@@H](O)CC[C@@]4(C)C(=O)O)(C/C1=N\O)C2`, the luciferase ratio in test [1] came to 0.13. Further, the Activity in test [2] was 3.52.

Regarding `C[C@@]12CC[C@@H]3[C@@](CC1=O)(C2)[C@@H](O)C[C@H]1[C@@]3(C)[C@@H](O)CC[C@@]1(C)C(=O)O`, the luciferase ratio in test [1] came out at 0.16. The Activity in test [2] was 2.98.

Consider `CC1=CC[C@@H]2[C@](CC#N)(CC[C@H]3[C@@]2(C)CCC[C@@]3(C)C(=O)O)C1`, for which, in test [1], the luciferase ratio was determined as 0.18. Further, the Activity in test [2] is 2.22.

For `C[C@@]12CC[C@@H]3[C@@](C/C1=N\O)(C2)[C@@H](O)C[C@H]1[C@@]3(C)[C@@H](O)CC[C@@]1(C)C(=O)O`, the luciferase ratio in test [1] came out at 0.26. In addition, the Activity in test [2] turned out to be 3.37.

Consider `C[C@@]12CC[C@H]3[C@]4(C)CCC[C@@](C)(C(=O)O)[C@H]4C[C@H](O)[C@]3(C/C1=N\O)C2`, for which the luciferase ratio in test [1] came out at 0.16. Further, the Activity in test [2] came to 2.69.

On to `C[C@@]12CC[C@@H]3[C@@](CC[C@H]4[C@@]3(C)CCC[C@@]4(C)C(=O)O)(C/C1=N\O)C2`, for which, in test [1], the luciferase ratio was 0.15. Besides, the Activity in test [2] worked out at 4.87.

In the case of `C[C@@]12CC[C@@H]3[C@@](CC[C@H]4[C@@]3(C)CCC[C@@]4(C)C(=O)O)(CC(=O)O1)C2`, the luciferase ratio in test [1] is 0.2. Moreover, the Activity in test [2] is 2.38.

In the case of `C[C@@]12CC[C@@H]3[C@@](CC[C@H]4[C@@]3(C)CCC[C@@]4(C)C(=O)O)(CC(=O)N1)C2`, the luciferase ratio in test [1] came to 0.15. The Activity in test [2] is 3.19.
